Laboratory results published in ChEMBL document CHEMBL1833959, “Itraconazole side chain analogues: structure-activity relationship studies for inhibition of endothelial cell proliferation, vascular endothelial growth factor receptor 2 (VEGFR2) glycosylation, and hedgehog signaling” (2011).
Active and inactive are the calls of the source. The rule behind the calls is not given here.

Assays:
[1] = biological target: Vascular endothelial growth factor receptor 2 (Homo sapiens) (UniProt P35968); test: Inhibition of VEGFR2 glycosylation in human HUVEC cells at 2 uM after 24 hrs by Western blot analysis; format: cell-based
In short: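 Pooled HUVEC (passage ≤8, EGM-2) seeded 5 × 10^4 per well, recovered overnight, then given fresh media with analogue added from 200X DMSO stocks; 24 h exposure. Cells lysed in 2X SDS sample buffer (ice 10 min, boiled 10 min), 6% SDS-PAGE, PVDF blot probed with anti-VEGFR2 and HRP anti-rabbit IgG, ECL detection.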

HUVEC [2] = test: Ratio of itraconazole IC50 to compound IC50 for antiangiogenic activity in human HUVEC cells assessed as inhibition of cell proliferation; format: functional
[3] = Inhibition of hedgehog signaling pathway in mouse Ptch+/- p53-/- medulloblastoma cells assessed as inhibition of receptor-mediated Gli1 transcriptional activity at antiproliferative IC90 concentration after 24 hrs by RT-PCR analysis relative to control
[4] = Ratio of itraconazole IC50 to compound IC50 for antiproliferative activity against mouse Ptch+/- p53-/- medulloblastoma cells isolated from allografts in nude Harlan mouse after 96 hrs; format: functional, Medulloblastoma cell
In short: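 Ptch−/+;p53−/− MB cells from nude-mouse allografts (ficoll-purified, three neurosphere passages, CD15 confirmed by flow cytometry) disaggregated and seeded in NBMedia with multiple analogue concentrations for 96 h. Cell number read by MTS-type CellTiter 96 AQueous absorbance; IC50 fitted from dose–response curves of mean corrected absorbance normalized to control, expressed relative to itraconazole.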

HUVEC [5] = test: Ratio of itraconazole IC50 to compound […] for antiangiogenic activity in human HUVEC cells assessed as inhibition of cell proliferation; format: functional

Chain of Vascular endothelial growth factor receptor 2 (Homo sapiens) (P35968 whole entry): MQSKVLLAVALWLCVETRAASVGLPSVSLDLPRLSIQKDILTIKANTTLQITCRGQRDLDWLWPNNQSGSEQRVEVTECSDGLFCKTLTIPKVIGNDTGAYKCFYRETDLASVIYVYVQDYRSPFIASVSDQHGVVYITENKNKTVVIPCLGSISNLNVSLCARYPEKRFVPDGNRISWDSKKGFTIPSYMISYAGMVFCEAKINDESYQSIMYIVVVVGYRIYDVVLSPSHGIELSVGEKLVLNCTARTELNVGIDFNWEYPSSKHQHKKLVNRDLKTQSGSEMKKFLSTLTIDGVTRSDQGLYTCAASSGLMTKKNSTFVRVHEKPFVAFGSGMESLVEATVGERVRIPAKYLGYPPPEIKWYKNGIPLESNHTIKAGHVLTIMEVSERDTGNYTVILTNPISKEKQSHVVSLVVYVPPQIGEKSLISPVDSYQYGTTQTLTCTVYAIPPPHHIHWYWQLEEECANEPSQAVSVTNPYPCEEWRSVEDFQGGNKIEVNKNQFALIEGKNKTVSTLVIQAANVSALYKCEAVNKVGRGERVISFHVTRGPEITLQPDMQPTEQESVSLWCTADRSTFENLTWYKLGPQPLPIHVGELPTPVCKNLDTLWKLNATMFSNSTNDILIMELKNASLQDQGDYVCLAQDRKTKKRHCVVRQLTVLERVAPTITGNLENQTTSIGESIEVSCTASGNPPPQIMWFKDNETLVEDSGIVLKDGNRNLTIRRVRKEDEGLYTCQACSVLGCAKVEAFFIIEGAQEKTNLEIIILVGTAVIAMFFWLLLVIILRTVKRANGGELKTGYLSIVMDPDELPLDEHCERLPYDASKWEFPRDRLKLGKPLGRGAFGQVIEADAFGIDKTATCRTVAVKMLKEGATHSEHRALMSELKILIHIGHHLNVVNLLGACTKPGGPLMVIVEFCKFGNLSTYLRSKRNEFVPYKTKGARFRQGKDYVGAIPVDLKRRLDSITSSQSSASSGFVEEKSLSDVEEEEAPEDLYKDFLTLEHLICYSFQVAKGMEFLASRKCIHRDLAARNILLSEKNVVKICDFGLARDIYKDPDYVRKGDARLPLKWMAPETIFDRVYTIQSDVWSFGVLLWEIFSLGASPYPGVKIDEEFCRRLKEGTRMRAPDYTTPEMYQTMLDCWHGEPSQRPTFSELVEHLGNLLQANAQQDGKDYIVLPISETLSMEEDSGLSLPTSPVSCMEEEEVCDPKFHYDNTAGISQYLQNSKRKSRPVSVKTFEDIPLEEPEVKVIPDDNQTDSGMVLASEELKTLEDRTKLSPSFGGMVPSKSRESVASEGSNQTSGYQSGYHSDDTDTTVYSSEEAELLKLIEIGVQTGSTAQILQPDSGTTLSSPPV

inhibition [1] | fold change (FC) [3] | SMILES | Ratio IC50 (HUVEC [2]) | Ratio IC50 [4] | Ratio (HUVEC [5])
Active | 0.16 | [N-]=[N+]=NCCCCCCn1ncn(-c2ccc(N3CCN(c4ccc(OC[C@@H]5CO[C@@](Cn6cncn6)(c6ccc(Cl)cc6Cl)O5)cc4)CC3)cc2)c1=O | 0.3 | 0.7 | –
Active | – | CC[C@H](C)n1ncn(-c2ccc(N3CCN(c4ccc(OC[C@H]5CO[C@](Cn6cncn6)(c6ccc(Cl)cc6Cl)O5)cc4)CC3)cc2)c1=O | 1.6 | 1.3 | –
inactive | – | CC[C@@H](C)n1ncn(-c2ccc(N3CCN(c4ccc(OC[C@H]5CO[C@@](Cn6cncn6)(c6ccc(Cl)cc6Cl)O5)cc4)CC3)cc2)c1=O | 3.9 | 1.7 | –
Active | – | CC[C@@H](C)n1ncn(-c2ccc(N3CCN(c4ccc(OC[C@H]5CO[C@](Cn6cncn6)(c6ccc(Cl)cc6Cl)O5)cc4)CC3)cc2)c1=O | 2.5 | 1.7 | –
Active | > 0.45 | CC(C)Cn1ncn(-c2ccc(N3CCN(c4ccc(OC[C@@H]5CO[C@@](Cn6cncn6)(c6ccc(Cl)cc6Cl)O5)cc4)CC3)cc2)c1=O | 1.32 | 0.86 | –
Active | < 0.15 | CCC(CC)n1ncn(-c2ccc(N3CCN(c4ccc(OC[C@@H]5CO[C@@](Cn6cncn6)(c6ccc(Cl)cc6Cl)O5)cc4)CC3)cc2)c1=O | 1.1 | 0.54 | –
inactive | < 0.15 | CCCCCn1ncn(-c2ccc(N3CCN(c4ccc(OC[C@@H]5CO[C@@](Cn6cncn6)(c6ccc(Cl)cc6Cl)O5)cc4)CC3)cc2)c1=O | 1.09 | 0.66 | –
Active | < 0.15 | CCCn1ncn(-c2ccc(N3CCN(c4ccc(OC[C@@H]5CO[C@@](Cn6cncn6)(c6ccc(Cl)cc6Cl)O5)cc4)CC3)cc2)c1=O | 1.06 | 1.01 | –
inactive | > 0.45 | CCCCn1ncn(-c2ccc(N3CCN(c4ccc(OC[C@@H]5CO[C@@](Cn6cncn6)(c6ccc(Cl)cc6Cl)O5)cc4)CC3)cc2)c1=O | 2.1 | 0.7 | –
inactive | > 0.45 | CC1(CCCCCCCn2ncn(-c3ccc(N4CCN(c5ccc(OC[C@@H]6CO[C@@](Cn7cncn7)(c7ccc(Cl)cc7Cl)O6)cc5)CC4)cc3)c2=O)N=N1 | – | 1.18 | 1.1
Active | – | CC[C@H](C)n1ncn(-c2ccc(N3CCN(c4ccc(OC[C@H]5CO[C@@](Cn6cncn6)(c6ccc(Cl)cc6Cl)O5)cc4)CC3)cc2)c1=O | 3.1 | 2.1 | –
inactive | > 0.45 | CC(C)n1ncn(-c2ccc(N3CCN(c4ccc(OC[C@@H]5CO[C@@](Cn6cncn6)(c6ccc(Cl)cc6Cl)O5)cc4)CC3)cc2)c1=O | 2.18 | 1.06 | –
inactive | < 0.15 | O=c1[nH]ncn1-c1ccc(N2CCN(c3ccc(OC[C@@H]4CO[C@@](Cn5cncn5)(c5ccc(Cl)cc5Cl)O4)cc3)CC2)cc1 | 2.78 | 0.89 | –
Active | < 0.15 | CC(C)CCn1ncn(-c2ccc(N3CCN(c4ccc(OC[C@@H]5CO[C@@](Cn6cncn6)(c6ccc(Cl)cc6Cl)O5)cc4)CC3)cc2)c1=O | 1.42 | 0.41 | –
Active | 0.16 | CCC1(Cn2ncn(-c3ccc(N4CCN(c5ccc(OC[C@@H]6CO[C@@](Cn7cncn7)(c7ccc(Cl)cc7Cl)O6)cc5)CC4)cc3)c2=O)COC1 | 0.77 | 0.74 | –
inactive | < 0.15 | CCC#CCCn1ncn(-c2ccc(N3CCN(c4ccc(OC[C@@H]5CO[C@@](Cn6cncn6)(c6ccc(Cl)cc6Cl)O5)cc4)CC3)cc2)c1=O | 1.09 | 1.07 | –
Active | – | CC[C@@H](C)n1ncn(-c2ccc(N3CCN(c4ccc(OC[C@@H]5CO[C@@](Cn6cncn6)(c6ccc(Cl)cc6Cl)O5)cc4)CC3)cc2)c1=O | 1.1 | 1.4 | –

inhibition [1] | fold change (FC) [3] | SMILES | Ratio IC50 (HUVEC [2]) | Ratio IC50 [4] | Ratio (HUVEC [5])
Active | 0.16 | O=c1n(-c2ccc(N3CCN(c4ccc(OC[C@@H]5CO[C@@](Cn6cncn6)(c6ccc(Cl)cc6Cl)O5)cc4)CC3)cc2)cnn1CC1CCCC1 | 0.5 | 0.5 | –
Active | > 0.45 | O=c1n(-c2ccc(N3CCN(c4ccc(OC[C@@H]5CO[C@@](Cn6cncn6)(c6ccc(Cl)cc6Cl)O5)cc4)CC3)cc2)cnn1C1CCCCC1 | 0.44 | 0.37 | –
inactive | > 0.45 | O=C(c1ccccc1)c1ccc(OCCCCCCn2ncn(-c3ccc(N4CCN(c5ccc(OC[C@@H]6CO[C@@](Cn7cncn7)(c7ccc(Cl)cc7Cl)O6)cc5)CC4)cc3)c2=O)cc1 | >69.9 | 0.8 | –
Active | 0.16 | CC1(CCn2ncn(-c3ccc(N4CCN(c5ccc(OC[C@@H]6CO[C@@](Cn7cncn7)(c7ccc(Cl)cc7Cl)O6)cc5)CC4)cc3)c2=O)N=N1 | >13.8 | 1.32 | –
Active | < 0.15 | CCCC(C)n1ncn(-c2ccc(N3CCN(c4ccc(OC[C@@H]5CO[C@@](Cn6cncn6)(c6ccc(Cl)cc6Cl)O5)cc4)CC3)cc2)c1=O (mixture of isomers) | 0.75 | 0.38 | –
inactive | – | CC[C@@H](C)n1ncn(-c2ccc(N3CCN(c4ccc(OC[C@@H]5CO[C@](Cn6cncn6)(c6ccc(Cl)cc6Cl)O5)cc4)CC3)cc2)c1=O | 3.7 | 2.3 | –
Active | 0.16 | N#CCCCCCn1ncn(-c2ccc(N3CCN(c4ccc(OC[C@@H]5CO[C@@](Cn6cncn6)(c6ccc(Cl)cc6Cl)O5)cc4)CC3)cc2)c1=O | 0.18 | 0.84 | –
inactive | > 0.45 | Cn1ncn(-c2ccc(N3CCN(c4ccc(OC[C@@H]5CO[C@@](Cn6cncn6)(c6ccc(Cl)cc6Cl)O5)cc4)CC3)cc2)c1=O | 4 | 2.71 | –
Active | < 0.15 | CCC(C)n1ncn(-c2ccc(N3CCN(c4ccc(OCC5COC(Cn6cncn6)(c6ccc(Cl)cc6Cl)O5)cc4)CC3)cc2)c1=O (stereo not drawn) [ITRACONAZOLE] | 1 | 1 | –
inactive | > 0.45 | CCn1ncn(-c2ccc(N3CCN(c4ccc(OC[C@@H]5CO[C@@](Cn6cncn6)(c6ccc(Cl)cc6Cl)O5)cc4)CC3)cc2)c1=O | 2.94 | 1.62 | –
Active | – | CC[C@H](C)n1ncn(-c2ccc(N3CCN(c4ccc(OC[C@@H]5CO[C@@](Cn6cncn6)(c6ccc(Cl)cc6Cl)O5)cc4)CC3)cc2)c1=O | 0.8 | 1.3 | –
inactive | < 0.15 | C#CCCCn1ncn(-c2ccc(N3CCN(c4ccc(OC[C@H]5CO[C@](Cn6cncn6)(c6ccc(Cl)cc6Cl)O5)cc4)CC3)cc2)c1=O | 0.14 | 0.71 | –
inactive | < 0.15 | O=c1n(-c2ccc(N3CCN(c4ccc(OC[C@@H]5CO[C@@](Cn6cncn6)(c6ccc(Cl)cc6Cl)O5)cc4)CC3)cc2)cnn1CCCCCCc1ccccc1 | – | 0.69 | 1.45
Active | – | CC[C@H](C)n1ncn(-c2ccc(N3CCN(c4ccc(OC[C@@H]5CO[C@](Cn6cncn6)(c6ccc(Cl)cc6Cl)O5)cc4)CC3)cc2)c1=O | 3.2 | 1.5 | –
inactive | < 0.15 | CCCCCCCCn1ncn(-c2ccc(N3CCN(c4ccc(OC[C@@H]5CO[C@@](Cn6cncn6)(c6ccc(Cl)cc6Cl)O5)cc4)CC3)cc2)c1=O | – | 0.67 | 2.24
inactive | < 0.15 | CC/C=C/CCn1ncn(-c2ccc(N3CCN(c4ccc(OC[C@@H]5CO[C@@](Cn6cncn6)(c6ccc(Cl)cc6Cl)O5)cc4)CC3)cc2)c1=O | 1.57 | 0.63 | –
inactive | < 0.15 | CC/C=C\CCn1ncn(-c2ccc(N3CCN(c4ccc(OC[C@@H]5CO[C@@](Cn6cncn6)(c6ccc(Cl)cc6Cl)O5)cc4)CC3)cc2)c1=O | 0.73 | 0.94 | –
